The target in assay [1] is Cyclin-dependent kinase 4 (Homo sapiens, UniProt P11802). The assay can be described thus: Inhibition of CDK4.
Assay [2] concerns the target Vascular endothelial growth factor receptor 2 (Homo sapiens) (UniProt P35968). The assay can be described thus: Inhibition of VEGFR2 at 10 uM.
Assay [3] deals with T1, Ephrin type-B receptor 4 (Homo sapiens) (UniProt P54760).
T1 sequence (whole entry): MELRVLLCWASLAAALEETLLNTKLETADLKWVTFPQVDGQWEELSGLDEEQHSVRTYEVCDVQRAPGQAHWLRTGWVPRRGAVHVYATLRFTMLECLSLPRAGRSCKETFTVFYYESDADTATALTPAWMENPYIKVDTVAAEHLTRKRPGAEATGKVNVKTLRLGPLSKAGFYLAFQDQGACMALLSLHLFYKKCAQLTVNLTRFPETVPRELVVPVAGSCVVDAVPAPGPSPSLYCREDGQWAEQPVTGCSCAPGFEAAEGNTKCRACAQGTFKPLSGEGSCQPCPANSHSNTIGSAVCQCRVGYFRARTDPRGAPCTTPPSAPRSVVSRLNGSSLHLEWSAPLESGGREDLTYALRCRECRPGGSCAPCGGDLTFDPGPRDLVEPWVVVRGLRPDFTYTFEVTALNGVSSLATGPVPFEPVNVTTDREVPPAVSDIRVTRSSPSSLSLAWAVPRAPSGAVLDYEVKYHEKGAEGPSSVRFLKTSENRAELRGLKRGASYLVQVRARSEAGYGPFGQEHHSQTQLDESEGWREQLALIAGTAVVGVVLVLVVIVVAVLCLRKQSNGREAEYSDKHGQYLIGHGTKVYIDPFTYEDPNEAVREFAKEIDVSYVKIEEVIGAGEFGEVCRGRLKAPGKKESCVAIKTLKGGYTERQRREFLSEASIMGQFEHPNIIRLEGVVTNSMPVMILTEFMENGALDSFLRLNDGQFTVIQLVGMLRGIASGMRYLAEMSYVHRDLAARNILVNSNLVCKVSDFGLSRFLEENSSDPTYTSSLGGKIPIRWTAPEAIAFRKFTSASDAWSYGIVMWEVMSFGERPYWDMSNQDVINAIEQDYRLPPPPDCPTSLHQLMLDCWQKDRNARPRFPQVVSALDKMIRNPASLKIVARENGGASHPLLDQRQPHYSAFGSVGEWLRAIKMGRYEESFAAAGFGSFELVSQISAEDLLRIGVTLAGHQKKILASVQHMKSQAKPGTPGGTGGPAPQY
Put plainly: Inhibition of EphB4 at 10 uM.

In assay [4] the target is Platelet-derived growth factor receptor beta (Homo sapiens) (UniProt P09619). The assay can be described thus: Inhibition of PDGFRbeta at 10 uM.
Assay [5] has as its target Serine/threonine-protein kinase PLK1 (Homo sapiens) (UniProt P53350). Put plainly: Inhibition of PLK1 at 10 uM.
Assay [6] has as its target Receptor-type tyrosine-protein kinase FLT3 (Homo sapiens) (UniProt P36888). The assay can be described thus: Inhibition of FLT3 at 10 uM.
In assay [7] the target is 3-phosphoinositide-dependent protein kinase 1 (Homo sapiens) (UniProt O15530). The assay can be described thus: Inhibition of PDK1 at 10 uM.
In assay [8] the target is Insulin-like growth factor 1 receptor (Homo sapiens) (UniProt P08069). Put plainly: Inhibition of IGF1R at 10 uM.
The target in assay [9] is T2, Vascular endothelial growth factor receptor 3 (Homo sapiens, UniProt P35916). The assay can be described thus: Inhibition of VEGFR3 at 10 uM.
The target of assay [10] is Angiopoietin-1 receptor (Homo sapiens) (UniProt Q02763). The assay can be described thus: Inhibition of TIE2 at 10 uM.
Assay [11] concerns the target Proto-oncogene tyrosine-protein kinase Src (Homo sapiens) (UniProt P12931). Put plainly: Inhibition of SRC at 10 uM.
A further assay concerns NCI-H460. Put plainly: Antiproliferative activity against human NCI-H460 cells at 100 uM after 48 hrs relative to control. It counts as functional. The conditions noted are these: NCI-H460, 48 h. In outline:
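NCI three-cell-line prescreen (MCF7 breast, NCI-H460 non-small cell lung, SF-268 CNS). Cells inoculated and preincubated in microtiter plates, then exposed to test agent at 10^-4 M for 48 h. Alamar blue end-point read-out. Growth of treated cells expressed as percent of untreated control cells.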

Assay [12] deals with Hepatocyte growth factor receptor (Homo sapiens) (UniProt P08581). Put plainly: Inhibition of MET at 10 uM.
The target of assay [13] is Serine/threonine-protein kinase PAK 4 (Homo sapiens) (UniProt O96013). Put plainly: Inhibition of PAK4 at 10 uM.
For assay [14], the target named is RAC-alpha serine/threonine-protein kinase (Homo sapiens) (UniProt P31749). Put plainly: Inhibition of AKT1 at 10 uM.
For another assay, the species on record is Homo sapiens. Put plainly: Inhibition of CK2-alpha1 at 10 uM.
For a further assay, the system named is K562. Put plainly: Antitumor activity against human K562 cells after 48 hrs by sulforhodamine B protein assay. It counts as functional. The conditions noted are these: K562, 48 h. In outline: (§1)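 Part of the NCI 60-cell-line screen. Compounds tested at five concentrations (10^-8 to 10^-4 M) with continuous exposure for 48 h. Cell growth read by sulforhodamine B protein assay, with percent growth from optical density of treated versus untreated control cultures. GI50 is the concentration giving 50% net growth inhibition.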

In another assay the test system is MDA-MB-435. The assay can be described thus: Antitumor activity against human MDA-MB435 cells after 48 hrs by sulforhodamine B protein assay. It counts as functional. Particulars: MDA-MB-435, 48 h. The gist of the method:
as §1

Assay [15] deals with Epidermal growth factor receptor (Homo sapiens) (UniProt P00533). The assay can be described thus: Inhibition of EGFR at 10 uM.
Assay [16] addresses Receptor-type tyrosine-protein kinase FLT3 (Homo sapiens, UniProt P36888). Put plainly: Inhibition of FLT3.
Assay [17] has as its target T2, Vascular endothelial growth factor receptor 3. Put plainly: Inhibition of VEGFR3.

Serine/threonine-protein kinase PLK1 (Homo sapiens), sequence (P53350 whole entry): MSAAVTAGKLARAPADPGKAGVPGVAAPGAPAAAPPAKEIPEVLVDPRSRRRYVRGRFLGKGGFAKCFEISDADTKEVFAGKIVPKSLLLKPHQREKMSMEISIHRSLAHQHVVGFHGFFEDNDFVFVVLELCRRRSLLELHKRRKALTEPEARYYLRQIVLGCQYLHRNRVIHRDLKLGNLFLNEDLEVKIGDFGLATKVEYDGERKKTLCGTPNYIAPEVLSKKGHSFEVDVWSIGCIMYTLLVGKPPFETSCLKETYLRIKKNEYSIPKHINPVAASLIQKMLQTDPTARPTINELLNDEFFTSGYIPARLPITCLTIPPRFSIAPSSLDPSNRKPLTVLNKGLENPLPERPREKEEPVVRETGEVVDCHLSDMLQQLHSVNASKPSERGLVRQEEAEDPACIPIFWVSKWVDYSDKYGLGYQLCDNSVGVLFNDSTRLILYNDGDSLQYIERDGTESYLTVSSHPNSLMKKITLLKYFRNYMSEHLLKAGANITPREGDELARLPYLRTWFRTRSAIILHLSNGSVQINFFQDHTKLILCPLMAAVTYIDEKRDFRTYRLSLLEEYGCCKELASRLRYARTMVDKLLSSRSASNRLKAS
Serine/threonine-protein kinase PAK 4 (Homo sapiens), sequence (O96013 whole entry, looked up): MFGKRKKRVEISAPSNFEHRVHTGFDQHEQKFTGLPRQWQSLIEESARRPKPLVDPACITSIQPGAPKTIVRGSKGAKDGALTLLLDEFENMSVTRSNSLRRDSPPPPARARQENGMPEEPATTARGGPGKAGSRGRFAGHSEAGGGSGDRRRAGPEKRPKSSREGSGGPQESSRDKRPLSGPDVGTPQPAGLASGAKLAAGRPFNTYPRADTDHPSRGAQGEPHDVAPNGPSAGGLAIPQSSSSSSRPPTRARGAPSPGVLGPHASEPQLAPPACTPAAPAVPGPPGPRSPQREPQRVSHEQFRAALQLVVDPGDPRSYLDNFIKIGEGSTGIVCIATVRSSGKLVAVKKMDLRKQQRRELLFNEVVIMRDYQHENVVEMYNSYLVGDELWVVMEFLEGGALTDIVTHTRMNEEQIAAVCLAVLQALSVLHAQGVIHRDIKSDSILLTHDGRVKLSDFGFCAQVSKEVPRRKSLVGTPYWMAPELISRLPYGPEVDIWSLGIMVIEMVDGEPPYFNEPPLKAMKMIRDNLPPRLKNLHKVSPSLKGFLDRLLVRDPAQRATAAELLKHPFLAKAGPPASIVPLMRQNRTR
Proto-oncogene tyrosine-protein kinase Src (Homo sapiens), sequence (P12931 2-536 limits assumed): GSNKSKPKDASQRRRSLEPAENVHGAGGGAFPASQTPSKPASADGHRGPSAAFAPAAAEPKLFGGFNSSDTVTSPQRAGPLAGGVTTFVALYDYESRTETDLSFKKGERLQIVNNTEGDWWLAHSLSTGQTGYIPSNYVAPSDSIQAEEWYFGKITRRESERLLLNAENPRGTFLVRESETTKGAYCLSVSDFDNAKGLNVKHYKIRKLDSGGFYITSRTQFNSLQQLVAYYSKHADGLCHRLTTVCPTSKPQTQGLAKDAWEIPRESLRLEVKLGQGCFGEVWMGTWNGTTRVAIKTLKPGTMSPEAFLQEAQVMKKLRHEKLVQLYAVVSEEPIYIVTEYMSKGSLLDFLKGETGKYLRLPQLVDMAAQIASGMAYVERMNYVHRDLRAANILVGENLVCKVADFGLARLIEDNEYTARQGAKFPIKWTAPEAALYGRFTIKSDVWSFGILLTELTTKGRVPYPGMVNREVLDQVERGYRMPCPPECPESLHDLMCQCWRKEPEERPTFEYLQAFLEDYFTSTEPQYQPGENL
Insulin-like growth factor 1 receptor (Homo sapiens), sequence (P08069 31-736 limits assumed): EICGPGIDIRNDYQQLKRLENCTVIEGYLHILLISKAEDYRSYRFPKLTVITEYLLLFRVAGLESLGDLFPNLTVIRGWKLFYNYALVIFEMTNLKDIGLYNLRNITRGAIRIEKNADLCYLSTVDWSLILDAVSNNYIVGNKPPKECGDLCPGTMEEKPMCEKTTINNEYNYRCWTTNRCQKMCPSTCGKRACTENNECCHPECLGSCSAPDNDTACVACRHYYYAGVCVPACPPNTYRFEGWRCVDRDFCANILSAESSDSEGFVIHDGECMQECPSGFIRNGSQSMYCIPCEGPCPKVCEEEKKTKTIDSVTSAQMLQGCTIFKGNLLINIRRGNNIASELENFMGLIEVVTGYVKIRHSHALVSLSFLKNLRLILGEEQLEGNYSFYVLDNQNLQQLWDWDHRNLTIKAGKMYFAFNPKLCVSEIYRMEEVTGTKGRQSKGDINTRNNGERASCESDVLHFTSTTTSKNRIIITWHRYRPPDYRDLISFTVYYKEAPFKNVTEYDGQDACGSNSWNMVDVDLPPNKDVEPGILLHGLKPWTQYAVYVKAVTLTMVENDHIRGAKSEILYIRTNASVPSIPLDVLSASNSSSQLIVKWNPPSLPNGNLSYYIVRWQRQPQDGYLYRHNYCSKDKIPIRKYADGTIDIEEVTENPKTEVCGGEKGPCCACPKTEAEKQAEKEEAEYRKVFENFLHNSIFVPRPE
Insulin-like growth factor 1 receptor (Homo sapiens), sequence (P08069 741-1367 limits assumed): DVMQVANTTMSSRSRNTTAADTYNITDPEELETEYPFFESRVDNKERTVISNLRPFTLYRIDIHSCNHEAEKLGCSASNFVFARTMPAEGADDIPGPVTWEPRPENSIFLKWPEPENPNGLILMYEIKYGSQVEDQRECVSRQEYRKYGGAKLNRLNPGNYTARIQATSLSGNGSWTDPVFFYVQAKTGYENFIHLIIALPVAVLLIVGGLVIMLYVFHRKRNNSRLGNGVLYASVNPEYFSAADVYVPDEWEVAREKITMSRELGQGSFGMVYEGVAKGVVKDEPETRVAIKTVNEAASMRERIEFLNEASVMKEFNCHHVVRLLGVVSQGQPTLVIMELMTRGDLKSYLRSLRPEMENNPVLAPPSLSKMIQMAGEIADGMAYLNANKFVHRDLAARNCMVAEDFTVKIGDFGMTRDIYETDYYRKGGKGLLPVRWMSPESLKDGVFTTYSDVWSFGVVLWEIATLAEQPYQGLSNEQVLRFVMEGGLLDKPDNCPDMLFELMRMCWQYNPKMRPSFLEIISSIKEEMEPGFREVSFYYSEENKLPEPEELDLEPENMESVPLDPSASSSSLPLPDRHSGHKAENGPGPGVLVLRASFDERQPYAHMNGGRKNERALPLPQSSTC
3-phosphoinositide-dependent protein kinase 1 (Homo sapiens), sequence (O15530 whole entry, looked up): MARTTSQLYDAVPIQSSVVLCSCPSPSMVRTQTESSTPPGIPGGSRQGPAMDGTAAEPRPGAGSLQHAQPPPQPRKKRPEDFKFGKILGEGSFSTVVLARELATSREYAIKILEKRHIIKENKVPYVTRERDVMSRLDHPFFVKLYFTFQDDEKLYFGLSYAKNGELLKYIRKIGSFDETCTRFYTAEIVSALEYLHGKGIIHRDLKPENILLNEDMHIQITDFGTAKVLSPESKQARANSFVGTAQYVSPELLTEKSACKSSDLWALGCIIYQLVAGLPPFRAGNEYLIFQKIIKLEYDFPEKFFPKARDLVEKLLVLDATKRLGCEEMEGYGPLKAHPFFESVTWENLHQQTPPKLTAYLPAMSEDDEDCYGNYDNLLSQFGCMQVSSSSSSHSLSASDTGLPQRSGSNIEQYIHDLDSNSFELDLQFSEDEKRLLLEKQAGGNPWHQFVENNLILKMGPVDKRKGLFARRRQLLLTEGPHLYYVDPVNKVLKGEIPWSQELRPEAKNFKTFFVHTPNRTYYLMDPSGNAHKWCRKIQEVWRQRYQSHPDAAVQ
RAC-alpha serine/threonine-protein kinase (Homo sapiens), sequence (P31749 whole entry): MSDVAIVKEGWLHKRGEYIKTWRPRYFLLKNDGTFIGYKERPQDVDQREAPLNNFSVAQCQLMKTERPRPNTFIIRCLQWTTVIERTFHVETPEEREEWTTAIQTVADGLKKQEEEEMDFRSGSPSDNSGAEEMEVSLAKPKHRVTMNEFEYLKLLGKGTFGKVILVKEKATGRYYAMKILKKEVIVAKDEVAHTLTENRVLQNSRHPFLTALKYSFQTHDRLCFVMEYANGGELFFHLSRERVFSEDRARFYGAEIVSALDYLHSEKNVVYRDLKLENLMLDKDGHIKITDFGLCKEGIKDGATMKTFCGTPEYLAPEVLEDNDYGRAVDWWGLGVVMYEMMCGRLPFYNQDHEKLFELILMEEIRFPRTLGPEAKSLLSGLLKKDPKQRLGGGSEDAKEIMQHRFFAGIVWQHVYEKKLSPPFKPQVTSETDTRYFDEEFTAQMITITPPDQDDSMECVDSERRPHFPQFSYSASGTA
Cyclin-dependent kinase 4, sequence (P11802 whole entry): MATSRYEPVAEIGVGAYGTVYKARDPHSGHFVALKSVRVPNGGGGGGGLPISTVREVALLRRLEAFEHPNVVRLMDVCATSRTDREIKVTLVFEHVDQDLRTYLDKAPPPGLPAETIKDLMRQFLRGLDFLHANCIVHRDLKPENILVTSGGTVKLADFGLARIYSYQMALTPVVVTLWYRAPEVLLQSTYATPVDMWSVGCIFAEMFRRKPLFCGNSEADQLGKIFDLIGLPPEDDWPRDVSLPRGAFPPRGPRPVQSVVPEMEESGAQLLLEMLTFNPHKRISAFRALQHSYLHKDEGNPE

On to `O=C1Cc2cnn(-c3cccc(Cl)c3)c2-c2ccccc2N1`, for which the half-inhibitory concentration (IC50) in assay [1] is over 10 µM. The inhibition in assay [2], in [3], in [4], in assay [5], in [6] and in assay [7] was under 40% throughout. The inhibition in assay [8], in assay [9], in [10], in [11], in assay [12] and in assay [13] was under 40% each time. Further, the inhibition (in assay [14]; in the assay listed under Homo sapiens) was under 40% throughout. In addition, the growth, % of control at 100 µM in the assay with NCI-H460 amounted to 39%.

On to `O=C1Cc2cnn(-c3ccc(C(F)(F)F)cc3)c2-c2ccccc2N1`, for which the inhibition in assay [2], in assay [3], in assay [4], in assay [5], in assay [6] and in assay [7] was under 40% throughout. For the same molecule, the inhibition in assay [8], in assay [9], in assay [10], in assay [11], in [12] and in assay [13] was under 40% each time. The inhibition (in assay [14]; in the assay listed under Homo sapiens) was under 40% throughout. For the same molecule, the GI50 in the assay with K562 was found to be 12.6 µM; with MDA-MB-435 it was 11.2 µM. Also, in the assay on NCI-H460, the growth, % of control at 100 µM stood at 28%.

Take `O=C1Cc2cnn(-c3ccccc3)c2-c2ccccc2N1`: the inhibition in assay [2], in [3], in assay [4], in assay [5], in assay [6] and in assay [7] was under 40% each time. Also, the inhibition in assay [8], in assay [15], in assay [9], in assay [10], in [11] and in assay [12] was under 40% each time. The inhibition (in assay [13]; in assay [14]; in the assay filed under Homo sapiens) was under 40% in each case. In addition, in the assay on NCI-H460, the growth, % of control at 100 µM was determined as 33%.

With `O=C1Cc2cnn(-c3ccc(Cl)cc3)c2-c2ccccc2N1`, the inhibition in [2], in assay [3], in assay [4], in assay [5], in [7] and in [8] was under 40% in each case. Moreover, the inhibition in assay [9], in assay [10], in assay [11], in assay [12], in assay [13] and in assay [14] was under 40% in each case. The molecule further displayed an inhibition in the assay filed under Homo sapiens of under 40%. Further, in [16], the IC50 was over 10 µM. The molecule also showed a growth, % of control at 100 µM with NCI-H460 of 41%.

In the case of `COc1ccc(-n2ncc3c2-c2ccccc2NC(=O)C3)cc1`, the inhibition in assay [2], in assay [3], in assay [4], in assay [5], in assay [6] and in [7] was under 40% each time. Moreover, the inhibition in assay [8], in assay [9], in [10], in [11], in assay [12] and in assay [13] was under 40% each time. For the same molecule, the inhibition (in assay [14]; in the assay filed under Homo sapiens) was under 40% in each case. Besides, the GI50 in the assay on K562 is 0.35 µM; with MDA-MB-435, 0.025 µM. Moreover, in the assay with NCI-H460, the growth, % of control at 100 µM came out at 26%.

For `O=C1Cc2cnn(-c3cc(Cl)cc(Cl)c3)c2-c2ccccc2N1`, the inhibition in assay [2], in assay [3], in assay [4], in assay [5], in [6] and in assay [7] was under 40% in each case. Moreover, the inhibition in assay [8], in [9], in assay [10], in assay [11], in assay [12] and in assay [13] was under 40% each time. In addition, the inhibition (in assay [14]; in the assay filed under Homo sapiens) was under 40% in each case. In addition, the GI50 with K562 and with MDA-MB-435 was under 0.01 µM each time. The same molecule came in with a growth, % of control at 100 µM in the assay on NCI-H460 of 21%.

`Cc1ccc(-n2ncc3c2-c2ccccc2NC(=O)C3)cc1`: the inhibition in assay [2], in assay [3], in [4], in assay [5], in assay [6] and in [7] was under 40% in each case. The inhibition in assay [8], in assay [9], in [10], in assay [11], in assay [12] and in assay [13] was under 40% throughout. The inhibition (in assay [14]; in the assay filed under Homo sapiens) was under 40% in each case. The GI50 came to 1.78 µM in the assay on K562 and 2.09 µM with MDA-MB-435. Besides, in the assay with NCI-H460, the growth, % of control at 100 µM was 29%.

With `CC(C)(C)c1ccc(-n2ncc3c2-c2ccccc2NC(=O)C3)cc1`, the inhibition in [2], in [3], in [4], in assay [5], in assay [6] and in [7] was under 40% throughout. The inhibition in assay [8], in [10], in assay [11], in assay [12], in [13] and in [14] was under 40% throughout. Moreover, the inhibition in the assay filed under Homo sapiens was under 40%. For the same molecule, the IC50 in assay [17] is over 10 µM. In addition, the GI50 came out at 31.6 µM with K562 and 18.6 µM in the assay with MDA-MB-435. The growth, % of control at 100 µM in the assay on NCI-H460 came out at 11%.

In the case of `O=C1Cc2cnn(-c3ccc(Br)cc3)c2-c2ccccc2N1`, the inhibition in assay [2], in [3], in [4], in [5], in assay [6] and in assay [7] was under 40% each time. Moreover, the inhibition in assay [8], in assay [9], in assay [10], in assay [11], in assay [12] and in assay [13] was under 40% throughout. The inhibition (in assay [14]; in the assay filed under Homo sapiens) was under 40% in each case. The GI50 amounted to 4.07 µM with K562 and 1.91 µM in the assay on MDA-MB-435. Also, in the assay on NCI-H460, the growth, % of control at 100 µM amounted to 32%.

For the origin of these results see ChEMBL document CHEMBL1139946, “1-Aryl-4,6-dihydropyrazolo[4,3-d][1]benzazepin-5(1H)-ones: a new class of antiproliferative agents with selectivity for human leukemia and breast cancer cell lines” (Eur J Med Chem, 2007).
